Laboratory results as given in ChEMBL document CHEMBL4699390, “Chromone and donepezil hybrids as new multipotent cholinesterase and monoamine oxidase inhibitors for the potential treatment of Alzheimer''s disease” (RSC Med Chem, 2020).
Activity calls are given as the source filed them. The rule behind the calls is not given here.

How the values were obtained:
Acetylcholinesterase = Acetylcholinesterase (Electrophorus electricus, UniProt O42275); test: Inhibition of electric eel AChE using acetylthiocholine iodide as substrate preincubated with enzyme for 6 mins followed by substrate addition and measured for 180 secs by Ellman's method
Sequence of Acetylcholinesterase (O42275 whole entry): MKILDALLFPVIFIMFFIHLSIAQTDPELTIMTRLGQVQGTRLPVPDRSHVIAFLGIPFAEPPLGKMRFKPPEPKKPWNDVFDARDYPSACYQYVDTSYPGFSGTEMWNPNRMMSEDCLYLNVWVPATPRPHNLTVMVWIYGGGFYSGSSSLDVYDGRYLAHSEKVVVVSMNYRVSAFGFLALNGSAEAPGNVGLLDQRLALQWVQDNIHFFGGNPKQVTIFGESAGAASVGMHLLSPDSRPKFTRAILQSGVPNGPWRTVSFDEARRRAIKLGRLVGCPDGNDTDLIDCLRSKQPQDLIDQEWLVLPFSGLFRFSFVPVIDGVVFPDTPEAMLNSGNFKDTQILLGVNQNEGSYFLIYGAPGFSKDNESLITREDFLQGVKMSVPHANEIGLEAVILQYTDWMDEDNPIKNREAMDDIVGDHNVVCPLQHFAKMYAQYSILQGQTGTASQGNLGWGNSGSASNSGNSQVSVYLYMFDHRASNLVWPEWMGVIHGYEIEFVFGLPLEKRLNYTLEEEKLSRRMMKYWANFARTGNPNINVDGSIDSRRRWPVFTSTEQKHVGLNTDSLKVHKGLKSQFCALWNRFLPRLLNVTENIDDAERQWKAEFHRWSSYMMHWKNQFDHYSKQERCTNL

Cholinesterase = Cholinesterase (Equus caballus, UniProt P81908); test: Inhibition of equine serum BuChE using butyrylthiocholine iodide as substrate preincubated with enzyme for 6 mins followed by substrate addition and measured for 180 secs by Ellman's method
Sequence of Cholinesterase (P81908 whole entry): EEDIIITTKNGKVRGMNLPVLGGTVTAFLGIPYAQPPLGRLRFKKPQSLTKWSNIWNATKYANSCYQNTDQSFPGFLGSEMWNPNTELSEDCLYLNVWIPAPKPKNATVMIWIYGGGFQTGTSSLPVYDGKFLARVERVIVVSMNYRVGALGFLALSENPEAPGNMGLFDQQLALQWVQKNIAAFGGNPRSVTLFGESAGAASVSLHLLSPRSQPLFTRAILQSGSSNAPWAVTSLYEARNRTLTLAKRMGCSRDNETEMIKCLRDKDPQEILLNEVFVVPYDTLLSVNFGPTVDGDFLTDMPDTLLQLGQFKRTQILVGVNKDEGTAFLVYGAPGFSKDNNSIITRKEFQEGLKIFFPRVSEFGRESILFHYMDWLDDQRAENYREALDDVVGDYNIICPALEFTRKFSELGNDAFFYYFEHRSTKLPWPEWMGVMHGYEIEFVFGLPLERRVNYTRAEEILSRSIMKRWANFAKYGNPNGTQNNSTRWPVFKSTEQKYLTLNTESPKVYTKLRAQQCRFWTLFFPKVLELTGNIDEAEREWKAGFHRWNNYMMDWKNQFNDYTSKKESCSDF
In short: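 Ellman assay. Enzyme at 0.12 U/mL in 50 mM Tris-HCl pH 8.0 with 0.1% w/v BSA, plus 1.5 mM DTNB, preincubated with compound (0.001-100 μM, diluted from DMSO stock into Tris buffer with MgCl₂/NaCl) at 37 °C for 6 min. Then 15 mM butyrylthiocholine iodide was added, and absorbance at 405 nm was read at 0, 60, 120 and 180 s. IC50 from nonlinear regression of log concentration-response curves; at least three experiments in triplicate.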

[1] = Selectivity index, ratio of IC50 for equine serum BuChE to IC50 for electric eel AChE by Ellman's method
[2] = biological target: T1, Amine oxidase [flavin-containing] A (Homo sapiens, UniProt P21397); test: Inhibition of recombinant human MAO- A using p-tyramine as substrate at 100 uM preincubated with enzyme for 15 mins followed incubation with substrate for 20 mins by Amplex red reagent based fluorescence based analysis relative to control; conditions: time 35 min
T1 sequence (P21397 whole entry): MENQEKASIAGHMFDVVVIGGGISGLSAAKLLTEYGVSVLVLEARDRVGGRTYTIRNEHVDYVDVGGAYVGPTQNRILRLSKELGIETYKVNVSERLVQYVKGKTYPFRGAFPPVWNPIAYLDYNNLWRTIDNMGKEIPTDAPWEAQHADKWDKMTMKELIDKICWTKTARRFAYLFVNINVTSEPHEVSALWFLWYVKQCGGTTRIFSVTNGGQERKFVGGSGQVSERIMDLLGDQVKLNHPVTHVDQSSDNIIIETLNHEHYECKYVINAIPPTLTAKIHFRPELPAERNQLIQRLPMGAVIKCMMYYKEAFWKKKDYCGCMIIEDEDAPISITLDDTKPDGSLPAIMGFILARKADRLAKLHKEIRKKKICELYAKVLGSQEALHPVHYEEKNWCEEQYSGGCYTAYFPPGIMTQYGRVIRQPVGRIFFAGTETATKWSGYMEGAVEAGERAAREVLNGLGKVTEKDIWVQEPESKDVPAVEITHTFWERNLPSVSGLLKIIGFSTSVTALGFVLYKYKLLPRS
In short: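 Human MAO-A (1.1 µg protein, activity set to oxidize 165 pmol p-tyramine/min) was preincubated with compound in 0.05 M potassium phosphate pH 7.4 at 37 °C for 15 min in the dark. The reaction was started with 2 mM p-tyramine, 2 U/mL HRP and 200 µM Amplex Red for 20 min at 37 °C. Fluorescence was read at ex 545/em 590 nm, and inhibition was calculated against the uninhibited control after background subtraction.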

[3] = biological target: T2, Amine oxidase [flavin-containing] B (Homo sapiens, UniProt P27338)
T2 sequence (P27338 whole entry): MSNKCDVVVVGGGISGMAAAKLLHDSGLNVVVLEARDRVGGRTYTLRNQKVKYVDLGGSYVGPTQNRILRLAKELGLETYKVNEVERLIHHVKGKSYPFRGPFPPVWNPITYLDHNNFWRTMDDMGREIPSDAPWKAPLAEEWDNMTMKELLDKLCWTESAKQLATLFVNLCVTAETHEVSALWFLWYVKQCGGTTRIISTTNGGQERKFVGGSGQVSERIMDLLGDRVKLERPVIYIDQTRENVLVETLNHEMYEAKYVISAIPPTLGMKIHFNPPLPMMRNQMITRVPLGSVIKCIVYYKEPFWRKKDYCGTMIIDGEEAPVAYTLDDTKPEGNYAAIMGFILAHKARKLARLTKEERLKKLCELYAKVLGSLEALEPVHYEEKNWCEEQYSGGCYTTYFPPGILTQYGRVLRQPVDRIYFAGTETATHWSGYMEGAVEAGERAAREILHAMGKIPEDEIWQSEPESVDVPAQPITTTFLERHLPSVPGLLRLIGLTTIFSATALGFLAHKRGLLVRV

Homo sapiens = species: Homo sapiens; test: Selectivity for recombinant human MAO-B over recombinant human MAO-A
in vitro = conditions: PAMPA
PC-12 = test: Cytotoxicity against rat PC12 cells assessed as cell viability at 1 to 50 uM measured after 24 hrs by MTT assay; type: cell-based; conditions: pc-12, 24 h, dose 1-50 µM
In short: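 PC12 cells were grown at 37 °C, 5% CO₂ in DMEM with 10% bovine calf serum and penicillin/streptomycin, then seeded at 10,000 cells/well. At the required confluence they were switched to serum-free medium with compound for 24 h. Viability was read by MTT (4 h at 37 °C), with formazan dissolved in DMSO.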

[4] = biological target: T1, Amine oxidase [flavin-containing] A; test: Inhibition of recombinant human MAO- A using p-tyramine as substrate preincubated with enzyme for 15 mins followed incubation with substrate for 20 mins by Amplex red reagent based fluorescence based analysis
[5] = biological target: Acetylcholinesterase (Electrophorus electricus) (UniProt O42275); test: Mixed-type inhibition of electric eel AChE using varying concentration of acetylthiocholine iodide as substrate at 0.185 to 0.74 uM by Lineweaver-burk plot analysis; conditions: dose microM 0.185-0.74
Sequence of Acetylcholinesterase (Electrophorus electricus) (O42275 24-633 limits assumed): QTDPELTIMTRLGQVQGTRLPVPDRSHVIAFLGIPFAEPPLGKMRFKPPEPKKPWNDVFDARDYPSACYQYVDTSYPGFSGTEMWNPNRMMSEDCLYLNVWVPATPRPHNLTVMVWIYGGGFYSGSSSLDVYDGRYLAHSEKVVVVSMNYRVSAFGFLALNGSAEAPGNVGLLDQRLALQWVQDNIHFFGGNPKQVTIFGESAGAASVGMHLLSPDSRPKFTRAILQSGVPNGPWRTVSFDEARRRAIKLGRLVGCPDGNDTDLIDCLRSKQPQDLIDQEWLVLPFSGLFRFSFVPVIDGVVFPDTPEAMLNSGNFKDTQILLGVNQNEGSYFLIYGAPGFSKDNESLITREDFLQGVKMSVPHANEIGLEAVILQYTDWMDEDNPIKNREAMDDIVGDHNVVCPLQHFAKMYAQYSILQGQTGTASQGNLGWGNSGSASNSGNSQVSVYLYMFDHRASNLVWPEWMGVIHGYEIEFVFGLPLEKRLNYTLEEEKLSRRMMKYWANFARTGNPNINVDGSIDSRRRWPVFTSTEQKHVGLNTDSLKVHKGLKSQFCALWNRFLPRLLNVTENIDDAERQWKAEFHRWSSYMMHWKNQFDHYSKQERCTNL

[6] = biological target: T2, Amine oxidase [flavin-containing] B; test: Competitive inhibition of recombinant human MAO-B using varying concentration of p-tyramine as substrate at 0.13 to 0.54 uM by Lineweaver-burk plot analysis; conditions: dose 0.13-0.54 µM
In short: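 Preincubation-free kinetic run with human MAO-B: initial oxidation rates of p-tyramine measured at six substrate concentrations without inhibitor and with three inhibitor concentrations (0.54, 0.27, 0.13 μM). Activity was read by the Amplex Red/horseradish peroxidase fluorescence method. Plots were fitted by weighted least-squares analysis, assuming the variance of v is a constant percentage of v.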

[7] = biological target: Cholinesterase (Equus caballus) (UniProt P81908); test: Competitive inhibition of equine serum BuChE […] using varying concentrations of butyrylthiocholine iodide as substrate at 2.6 to 10.5 uM by Lineweaver-burk plot analysis; conditions: dose microM 2.6-10.5
Sequence of Cholinesterase (Equus caballus) (P81908 whole entry): as the sequence (P81908 whole entry) above

O=C(NCCC1CCN(Cc2ccccc2)CC1)c1coc2ccccc2c1=O
IC50 (Acetylcholinesterase): 0.069 µM
IC50 (Cholinesterase): 0.6 µM
Ratio IC50 [1]: 8.7
inhibition at 100 µM [2]: 68.6%
IC50 [3]: 35.3 µM
Selectivity ratio (Homo sapiens): < 2.8

COc1ccc2c(=O)c(C(=O)NCCC3CCN(Cc4ccccc4)CC3)coc2c1
IC50 (Acetylcholinesterase): 0.145 µM
IC50 (Cholinesterase): 0.52 µM
Ratio IC50 [1]: 3.7
inhibition at 100 µM [2]: 32.4%
IC50 [3]: 30.9 µM
Selectivity ratio (Homo sapiens): > 3.2

O=C(NC1CCN(Cc2ccccc2)CC1)c1coc2ccccc2c1=O
IC50 (Acetylcholinesterase): 2.96 µM
IC50 (Cholinesterase): 18.7 µM
Ratio IC50 [1]: 6.3
inhibition at 100 µM [2]: 63.8%
IC50 [3]: 17.7 µM
Selectivity ratio (Homo sapiens): < 5.6
Papp at 16 h (in vitro): 15.6 ×10⁻⁶ cm/s

O=C(NC1CCN(Cc2ccccc2)CC1)c1cc(=O)c2ccccc2o1
IC50 (Acetylcholinesterase): 5.69 µM
IC50 (Cholinesterase): 27.9 µM
Ratio IC50 [1]: 7.6
inhibition at 100 µM [2]: 29.7%
IC50 [3]: 33.3 µM
Selectivity ratio (Homo sapiens): > 3.1

COc1ccc2c(=O)c(C(=O)NC3CCN(Cc4ccccc4)CC3)coc2c1
IC50 (Acetylcholinesterase): 1.58 µM
IC50 (Cholinesterase): 9.78 µM
Ratio IC50 [1]: 6.2
inhibition at 100 µM [2]: 37.4%
IC50 [3]: 28.6 µM
Selectivity ratio (Homo sapiens): > 3.5

O=C(NC1CCN(Cc2ccccc2)CC1)c1coc2ccc(Br)cc2c1=O
IC50 (Acetylcholinesterase): 1.57 µM
IC50 (Cholinesterase): 9.45 µM
Ratio IC50 [1]: 6.1
inhibition at 100 µM [2]: 35.5%
IC50 [3]: 22.8 µM
Selectivity ratio (Homo sapiens): > 4.4

O=C(NCCC1CCN(Cc2ccccc2)CC1)c1coc2cc(Br)ccc2c1=O
IC50 (Acetylcholinesterase): 0.154 µM
IC50 (Cholinesterase): 1.24 µM
Ratio IC50 [1]: 11.9
inhibition at 100 µM [2]: 30.3%
IC50 [3]: 29.5 µM
Selectivity ratio (Homo sapiens): > 3.4

COc1ccc2occ(C(=O)NC3CCN(Cc4ccccc4)CC3)c(=O)c2c1
IC50 (Acetylcholinesterase): 10.1 µM
IC50 (Cholinesterase): 24.4 µM
Ratio IC50 [1]: 2.4
inhibition at 100 µM [2]: 7.5%
IC50 [3]: 46.3 µM
Selectivity ratio (Homo sapiens): > 2.1

O=C(NC1CCN(Cc2ccccc2)CC1)c1coc2cc(Br)ccc2c1=O
IC50 (Acetylcholinesterase): 9.23 µM
IC50 (Cholinesterase): 18.2 µM
Ratio IC50 [1]: 1.2
inhibition at 100 µM [2]: 31.6%
IC50 [3]: 19.7 µM
Selectivity ratio (Homo sapiens): > 5.1

O=C(NCCC1CCN(Cc2ccccc2)CC1)c1coc2ccc(Br)cc2c1=O
IC50 (Acetylcholinesterase): 0.104 µM
IC50 (Cholinesterase): 1.17 µM
Ratio IC50 [1]: 11.3
inhibition at 100 µM [2]: 48.2%
IC50 [3]: 26.1 µM
Selectivity ratio (Homo sapiens): > 3.8

O=C(NCCC1CCN(Cc2ccccc2)CC1)c1cc(=O)c2ccccc2o1
IC50 (Acetylcholinesterase): 0.31 µM
IC50 (Cholinesterase): 1.54 µM
Ratio IC50 [1]: 4.9
inhibition at 100 µM [2]: 29.5%
IC50 [3]: 20 µM
Selectivity ratio (Homo sapiens): > 4.9

Cc1ccc2occ(C(=O)NC3CCN(Cc4ccccc4)CC3)c(=O)c2c1
IC50 (Acetylcholinesterase): 1.74 µM
IC50 (Cholinesterase): 15.3 µM
Ratio IC50 [1]: 8.8
inhibition at 100 µM [2]: 48.1%
IC50 [3]: 19.5 µM
Selectivity ratio (Homo sapiens): > 5.1

COc1ccc2occ(C(=O)NCCC3CCN(Cc4ccccc4)CC3)c(=O)c2c1
IC50 (Acetylcholinesterase): 0.033 µM
IC50 (Cholinesterase): 0.45 µM
Ratio IC50 [1]: 13.7
inhibition at 100 µM [2]: 72.4%
IC50 [3]: 11.2 µM
Selectivity ratio (Homo sapiens): < 8.9
Activity (PC-12): Non-Toxic
Papp at 16 h (in vitro): 16.7 ×10⁻⁶ cm/s

Cc1ccc2occ(C(=O)NCCC3CCN(Cc4ccccc4)CC3)c(=O)c2c1
IC50 (Acetylcholinesterase): 0.11 µM
IC50 (Cholinesterase): 0.91 µM
Ratio IC50 [1]: 8.3
inhibition at 100 µM [2]: 30.6%
IC50 [3]: 52.5 µM
Selectivity ratio (Homo sapiens): > 1.9

O=C(NC1CCN(Cc2ccccc2)CC1)c1coc2ccc(OCc3ccccc3)cc2c1=O
IC50 (Acetylcholinesterase): 1.85 µM
IC50 (Cholinesterase): 12.4 µM
Ratio IC50 [1]: 6.7
IC50 [3]: 0.035 µM
Selectivity ratio (Homo sapiens): 211
Activity (PC-12): Non-Toxic
IC50 [4]: 11.6 µM
Papp at 16 h (in vitro): 4.6 ×10⁻⁶ cm/s

O=C(NCCC1CCN(Cc2ccccc2)CC1)c1coc2ccc(OCc3ccccc3)cc2c1=O
IC50 (Acetylcholinesterase): 0.37 µM
IC50 (Cholinesterase): 5.24 µM
Ratio IC50 [1]: 14.2
IC50 [3]: 0.272 µM
Selectivity ratio (Homo sapiens): 247
inhibition [5]: Active
inhibition (INH) [6]: Active
Activity (PC-12): Non-Toxic
IC50 [4]: 67.2 µM
inhibition [7]: Active
Papp at 16 h (in vitro): 5.4 ×10⁻⁶ cm/s
